Published values from different studies.
Protocols differ between the studies behind these lines.
Cell line: RAW264.7

For `COc1ccc(C[C@H](N)C(=O)N[C@H]2[C@@H](O)[C@H](n3cnc4c(N(C)C)ncnc43)O[C@@H]2CO)cc1`, the IC50 was 1.54 µM (cell growth or viability, resazurin; 72 h).
`[H]/N=C(/NC)NCCC[C@H](N)C(=O)O` has an inhibition of 97.1% (NO release, inhibitor, Griess; 250 µg/mL, 24 h, LPS-stimulated).
With `C[C@@H]1C[C@H]2[C@@H]3CCC4=CC(=O)C=C[C@]4(C)[C@@]3(F)[C@@H](O)C[C@]2(C)[C@@]1(O)C(=O)CO` the IC50 was 13.1 µM (NO release, inhibitor, Griess; LPS-stimulated).
`C=C1CC[C@@H]2[C@](C)(CO)[C@H](O)CC[C@@]2(C)[C@@H]1C/C=C1/C(=O)OC[C@H]1O` gave an IC50 of 48.6 µM (NO release, inhibitor, Griess; 24 h, LPS-stimulated).
With `C[C@]12C=CC(=O)C=C1CC[C@@H]1[C@@H]2[C@@H](O)C[C@@]2(C)[C@H]1CC[C@]2(O)C(=O)CO` the IC50 was 0.2 µg/mL (NO release, inhibitor, Griess; 24 h, LPS-stimulated).
The IC50 of `CCOc1ccc(Nc2c3c(nc4ccccc24)CCC3)cc1` is reported as 38.4 µM (cell growth or viability, resazurin; 72 h).
The IC50 of `[H]/N=C(/NC)NCCC[C@H](N)C(=O)O` is reported as 21.8 µM (NO release, inhibitor, Griess; LPS-stimulated).
The IC50 of `COc1ccc2c(c1)c(CC(=O)O)c(C)n2C(=O)c1ccc(Cl)cc1` is reported as 26.5 µM (NO release, inhibitor, Griess; 24 h, LPS-stimulated).
